For orientation: half-life means the time in which the quantity being followed falls by half. Low readings indicate rapid decline, high ones slow decline. Usually IC50 stands for the concentration at which inhibition is half-maximal. As a reminder, the bioavailability is the share of a dose that reaches the circulation, judged against a reference dose that is usually intravenous.

The source of these data is ChEMBL document CHEMBL1772969, “Synthesis, structure-activity relationship, and antimalarial activity of ureas and thioureas of 15-membered azalides” (J Med Chem, 2011).

The source made the active and inactive calls. The calls are words filed in the database; no cut-off is given here. Some results are limits rather than exact numbers.

The nature of series [1]: Half life in Sprague-Dawley rat at 10 mg/kg, iv and 30 mg/kg, po. The format is ADME, organism-based. The settings on record: in vivo. A digest of the protocol:
(§1)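 Male Sprague-Dawley rats (250–300 g), crossover design. Dosed 10 mg/kg iv, then 2-day washout, then 30 mg/kg oral (free base equivalent), formulated in 1%/20% Encapsin (w/v) and saline. Blood sampled up to 24 h and analysed by LC-MS/MS. Clearance and terminal-phase Vd based on blood concentration.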

Series [2] can be described thus: Half life in human liver microsomes at 1 uM by LCMS analysis. The class given is ADME, Microsome. A digest of the protocol: (§2)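 Compound at 1 μM final with 0.5 mg/mL pooled human or mouse liver microsomes, 1.3 mM NADP, 3.3 mM MgCl₂, 0.1 M PBS pH 7.4. Reaction started with 1 U/mL G6PD, shaken at 37 °C. Aliquots quenched with cold acetonitrile at 0, 10, 20, 30 and 60 min and quantified by LCMS. t₁/₂ taken from log plot of total ion chromatogram area remaining.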
On the technique in general: Microsomes from liver hold many membrane-bound enzymes, among them those of drug oxidation.

The subject of series [3] is Plasmodium falciparum. In words: Antimalarial activity against chloroquine-sensitive Plasmodium falciparum D6 after 48 hrs by [3H]hypoxanthine incorporation assay. The format is functional, organism-based. In short, it runs like this:
(§3)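 [3H]hypoxanthine incorporation assay (Desjardins method, Milhous modification) with 48 h drug exposure. Compounds and controls were 2-fold diluted across 11 concentrations. IC50 was fitted by nonlinear logistic dose-response. Values are averaged where multiple results were generated, with relative errors usually <30%.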

The test system of series [4] is Plasmodium berghei. Description: Antiplasmodial activity against Plasmodium berghei KBG-173 infected in mouse assessed as mouse without parasitemia at 60 mg/kg, sc bid for 3 days measured on day 31. The format is functional, organism-based. Further details: dose 60 mg/kg. A digest of the protocol:
(§4)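 P. berghei KBG-173: 5 × 10⁶ infected erythrocytes injected intraperitoneally into male mice (24–30 g); parasitemia 1.0–3.7% by day 3. Oil suspension given subcutaneously twice daily at 160, 40 or 10 mg/kg on days 3–5 postinfection (totals 960/240/60 mg/kg); 4–5 mice per group. Blood films on day 6, then biweekly to day 31; film-negative on day 31 counted as cured.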

The test system of the next series is THP-1. Description: Cytotoxicity against human THP1 cells after 1 to 4 hrs by MTS assay. The class given is cell-based. A digest of the protocol:
(§5)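 HepG2 and THP-1 cells grown in RPMI 1640 with 10% FBS at 37 °C, 5% CO₂, and passaged twice weekly. Compounds applied as continuous exposure. Viability read by MTS reagent, 1–4 h incubation, absorbance at 490 nm; IC₅₀ derived.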
On the technique in general: Tetrazolium dyes change colour on reduction, which living cells bring about.

Series [5] relates to Plasmodium falciparum. In words: Antimalarial activity against multidrug-resistant Plasmodium falciparum TM91C235 after 48 hrs by [3H]hypoxanthine incorporation assay. The format is functional, organism-based. A digest of the protocol: as §3
The next series has as its system HepG2. In words: Cytotoxicity against human HepG2 cells after 1 to 4 hrs by MTS assay. The class given is cell-based. A digest of the protocol: as §5
Series [6] is described as follows: Apparent volume of distribution during terminal phase in Sprague-Dawley rat at 10 mg/kg, iv and 30 mg/kg, po. The format is ADME, organism-based. The settings on record: in vivo, read-out: Vz/F. In short, it runs like this: as §1
Series [7] in a line: Half life in mouse liver microsomes at 1 uM by LCMS analysis. The class given is ADME, Microsome. A digest of the protocol: as §2
Series [8] relates to Plasmodium falciparum. In words: Antimalarial activity against chloroquine/pyrimethamine-resistant Plasmodium falciparum W2 after 48 hrs by [3H]hypoxanthine incorporation assay. The class given is functional, organism-based. A digest of the protocol:
as §3

For series [9], the system named is Plasmodium berghei. Description: Antiplasmodial activity against Plasmodium berghei KBG-173 infected in mouse assessed as mouse without parasitemia at 240 mg/kg, sc bid for 3 days measured on day 31. Further details: dose 240 mg/kg. The class given is functional, organism-based. In short, it runs like this: as §4
Series [10] in a line: Blood clearance in Sprague-Dawley rat at 10 mg/kg, iv and 30 mg/kg, po. The format is ADME, organism-based. Particulars: whole blood. A digest of the protocol: as §1
A short description of series [11]: Oral bioavailability in Sprague-Dawley rat at 30 mg/kg. The settings on record: in vivo. The format is ADME, organism-based. In short, it runs like this: as §1
The subject of series [12] is Plasmodium berghei. In words: Antiplasmodial activity against Plasmodium berghei KBG-173 infected in sc dosed mouse administered bid for 3 days. The class given is functional. In short, it runs like this: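 Male mice (24-30 g) were infected ip with 5 × 10⁶ P. berghei KBG-173-infected erythrocytes. Drug suspended in palm/peanut oil was given sc twice daily on days 3-5 post-infection at 160, 40 or 10 mg/kg per dose, 0.01 mL/g, in groups of 4-5. Blood films were taken day 6, then biweekly to day 31. Mice smear-negative on day 31 were counted cured. CD50 is the daily dose curing 50%.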

For series [13], the system named is Plasmodium berghei. In words: Antiplasmodial activity against Plasmodium berghei KBG-173 infected in mouse assessed as mouse without parasitemia at 960 mg/kg, sc bid for 3 days measured on day 31. The format is functional, organism-based. More on the design: dose 960 mg/kg. In short, it runs like this:
as §4

In series [1], `CC[C@H]1OC(=O)[C@H](C)[C@@H](O[C@H]2C[C@@](C)(OC)[C@@H](O)[C@H](C)O2)[C@H](C)[C@@H](O[C@@H]2O[C@H](C)C[C@H](N(C)C)[C@H]2O)[C@](C)(O)C[C@@H](C)CN(CCCN(CCC#N)C(=S)NCCCc2ccccc2)[C@H](C)[C@@H](O)[C@]1(C)O` showed a half-life of 15.2 h. The half-life at 1 µM in [2] and in [7] was > 2 h each time. Moreover, the IC50 in the series with Plasmodium falciparum [3] stood at 179 nM; in the series on THP-1, 5000 nM; in the series with Plasmodium falciparum [5], 62 nM; with HepG2, 9000 nM; with Plasmodium falciparum [8], 88 nM. Further, the outcome with Plasmodium berghei [4] and in the series on Plasmodium berghei [9] was inactive. In [6], the Vd/F stood at 31.7 L/kg. Besides, the clearance in [10] stood at 24.5 mL/min/kg. The molecule further yielded a bioavailability in [11] of 21%. In the series with Plasmodium berghei [12], the CD50 was 800 mg/kg.

Take `CC[C@H]1OC(=O)[C@H](C)[C@@H](O[C@H]2C[C@@](C)(OC)[C@@H](O)[C@H](C)O2)[C@H](C)[C@@H](O[C@@H]2O[C@H](C)C[C@H](N(C)C)[C@H]2O)[C@](C)(O)C[C@@H](C)CN(CCCNC(=O)NC(C)c2cccc3ccccc23)[C@H](C)[C@@H](O)[C@]1(C)O` (some centres undefined): the outcome in the series on Plasmodium berghei [13] was Active. Further, the half-life at 1 µM in [2] and in [7] was > 2 h each time. In addition, the IC50 in the series with Plasmodium falciparum [3] is 292 nM; in the series on THP-1, 46000 nM; in the series on Plasmodium falciparum [5], 107 nM; with HepG2, > 50000 nM; in the series on Plasmodium falciparum [8], 106 nM. The outcome in the series with Plasmodium berghei [9] was inactive. The CD50 with Plasmodium berghei [12] is 397.5 mg/kg.

As to `CC[C@H]1OC(=O)[C@H](C)[C@@H](O[C@H]2C[C@@](C)(OC)[C@@H](O)[C@H](C)O2)[C@H](C)[C@@H](O[C@@H]2O[C@H](C)C[C@H](N(C)C)[C@H]2O)[C@](C)(O)C[C@@H](C)CN(CCCN(CCC#N)C(=S)NCCc2ccccc2)[C@H](C)[C@@H](O)[C@]1(C)O`, the result with Plasmodium berghei [13] and in the series with Plasmodium berghei [4] was inactive. In addition, the half-life at 1 µM in series [2] was 1.72 h; in series [7], > 2 h. Moreover, the IC50 in the series on Plasmodium falciparum [3] is 88 nM; with THP-1 it was 6000 nM; with Plasmodium falciparum [5], 48 nM; with HepG2, 13000 nM; in the series with Plasmodium falciparum [8], 51 nM. Further, in the series on Plasmodium berghei [12], the CD50 was >960 mg/kg.

`CC[C@H]1OC(=O)[C@H](C)[C@@H](O[C@H]2C[C@@](C)(OC)[C@@H](O)[C@H](C)O2)[C@H](C)[C@@H](O[C@@H]2O[C@H](C)C[C@H](N(C)C)[C@H]2O)[C@](C)(O)C[C@@H](C)CN(CCCNC(=S)NCc2ccccc2)[C@H](C)[C@@H](O)[C@]1(C)O`: in series [1], the half-life is 30 h. The half-life at 1 µM in series [2] and in [7] was > 2 h each time. For the same molecule, the IC50 in the series with Plasmodium falciparum [3] is 257 nM; in the series with THP-1 it was 47000 nM; with Plasmodium falciparum [5], 156 nM; in the series on HepG2 it was > 50000 nM; in the series with Plasmodium falciparum [8], 121 nM. Besides, the Vd/F in [6] was determined as 10.4 L/kg. This molecule showed a clearance in series [10] of 4 mL/min/kg. In [11], this molecule had a bioavailability of 3.4%. Moreover, the CD50 with Plasmodium berghei [12] was 285 mg/kg.

`CC[C@H]1OC(=O)[C@H](C)[C@@H](O[C@H]2C[C@@](C)(OC)[C@@H](O)[C@H](C)O2)[C@H](C)[C@@H](O[C@@H]2O[C@H](C)C[C@H](N(C)C)[C@H]2O)[C@](C)(O)C[C@@H](C)CN(CCCNC(=S)NCCCc2ccccc2)[C@H](C)[C@@H](O)[C@]1(C)O` had a half-life in [1] of 13.4 h. For the same molecule, the half-life at 1 µM in series [2] and in series [7] was > 2 h throughout. Besides, the IC50 was determined as 107 nM in the series on Plasmodium falciparum [3]; 15000 nM in the series on THP-1; 82 nM in the series on Plasmodium falciparum [5]; 22000 nM in the series with HepG2; 85 nM in the series with Plasmodium falciparum [8]. For the same molecule, the outcome in the series on Plasmodium berghei [4] was inactive. Further, the Vd/F in [6] stood at 2.6 L/kg. The molecule further returned a clearance in series [10] of 2.3 mL/min/kg. The molecule further had a bioavailability in series [11] of 1.3%. The CD50 in the series with Plasmodium berghei [12] was found to be 780 mg/kg.
